{
  "source": "ChEMBL document CHEMBL3997850",
  "about": "(ACS Med Chem Lett, 2017)",
  "key": {"Cytochrome P450 2D6": {"target": "Cytochrome P450 2D6 (Homo sapiens, UniProt P10635)", "sequence (P10635 whole entry)": "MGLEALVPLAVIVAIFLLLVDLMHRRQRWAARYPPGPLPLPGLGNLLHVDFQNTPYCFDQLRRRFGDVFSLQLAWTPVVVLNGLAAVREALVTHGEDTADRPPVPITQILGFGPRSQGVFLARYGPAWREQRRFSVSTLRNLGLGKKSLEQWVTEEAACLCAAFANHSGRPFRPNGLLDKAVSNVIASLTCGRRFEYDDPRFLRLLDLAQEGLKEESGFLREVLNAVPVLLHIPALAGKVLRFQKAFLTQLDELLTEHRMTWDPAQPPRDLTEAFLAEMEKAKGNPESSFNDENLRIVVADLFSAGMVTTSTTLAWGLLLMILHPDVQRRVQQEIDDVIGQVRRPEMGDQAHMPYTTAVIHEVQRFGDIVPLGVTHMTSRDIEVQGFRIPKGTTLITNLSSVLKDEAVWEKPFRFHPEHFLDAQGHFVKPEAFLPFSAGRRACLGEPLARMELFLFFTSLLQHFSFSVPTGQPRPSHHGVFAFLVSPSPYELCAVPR", "test": "Inhibition of recombinant human CYP2D6 assessed as decrease in hydroxylation of 7-methoxy-4-methylcoumarin by fluorimetric method", "format": "ADME", "settings": "recombinant enzyme; call rule not given here", "how_it_was_run": "(§1)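 Recombinant human isozymes with substrate at Km concentration: CYP2C9 with 7-methoxy-4-(trifluoromethyl)coumarin, CYP2D6 with 7-methoxy-4-methylcoumarin. Hydroxylation read fluorimetrically, inhibitor 0–25 µM.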"}, "Liver": {"system": "Liver", "test": "Intrinsic clearance in rat hepatic S9 fraction at 5 uM in presence of UDPGA measured over 30 mins by LC/MS analysis", "format": "ADME", "settings": "s9, 0.5 h"}, "[1]": {"test": "Oral bioavailability in rat at 5 mg/kg by LC/MS/MS analysis", "format": "ADME, organism-based", "settings": "in vivo", "how_it_was_run": "(§2)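 Male rats, 5 mg/kg IV in 10% DMAC/saline or 5 mg/kg oral in 0.5% aqueous methylcellulose. Plasma (EDTA) sampled pre-dose to 24 h. Quantified by acetonitrile precipitation and LC/MS/MS (2–10000 nM range, 0.1 mL). Non-compartmental analysis of concentration–time data.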"}, "[2]": {"test": "Half life in beagle dog at 10 mg/kg, po by LC/MS/MS analysis", "format": "ADME, organism-based, Canis lupus familiaris", "settings": "in vivo", "how_it_was_run": "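Male beagle dogs dosed 5 mg/kg IV in 10% DMAC in saline or 10 mg/kg oral in 5% DMAC in 0.5% methylcellulose. EDTA blood taken from pre-dose to 24 h and spun to plasma. Plasma proteins precipitated with acetonitrile, then LC/MS/MS (linear 2–10000 nM, 0.1 mL plasma). Parameters derived by non-compartmental analysis.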"}, "Mus musculus": {"system": "Mus musculus", "test": "Toxicity in mouse up to 2000 mg/kg/day after 28 days by histopathology test", "format": "organism-based", "settings": "in vivo, 672 h"}, "Cytochrome P450 2C8": {"target": "T1, Cytochrome P450 2C8 (Homo sapiens, UniProt P10632)", "T1 sequence (P10632 whole entry)": "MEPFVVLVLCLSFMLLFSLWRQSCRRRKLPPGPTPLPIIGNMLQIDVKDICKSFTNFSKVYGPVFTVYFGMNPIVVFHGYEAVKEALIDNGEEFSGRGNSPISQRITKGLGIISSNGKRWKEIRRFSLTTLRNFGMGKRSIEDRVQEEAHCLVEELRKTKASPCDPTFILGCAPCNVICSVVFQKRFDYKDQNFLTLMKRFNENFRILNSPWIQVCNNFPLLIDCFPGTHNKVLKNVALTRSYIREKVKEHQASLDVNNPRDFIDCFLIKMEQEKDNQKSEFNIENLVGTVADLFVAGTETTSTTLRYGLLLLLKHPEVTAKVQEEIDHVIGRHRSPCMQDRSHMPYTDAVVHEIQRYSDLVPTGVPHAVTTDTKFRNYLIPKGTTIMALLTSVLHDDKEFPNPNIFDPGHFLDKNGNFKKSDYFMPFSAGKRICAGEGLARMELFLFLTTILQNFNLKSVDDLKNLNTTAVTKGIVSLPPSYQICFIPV", "test": "Inhibition of recombinant human CYP2C8 assessed as decrease in conversion of dibenzylfluoresein to fluorescein by fluorimetric method", "format": "ADME", "settings": "recombinant enzyme", "how_it_was_run": "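Recombinant human CYP2C8; dibenzylfluorescein at Km concentration converted to fluorescein, measured fluorimetrically. Inhibitor range 0–25 µM.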"}, "[3]": {"test": "Half life in cynomolgus monkey at 10 mg/kg, po by LC/MS/MS analysis", "format": "ADME, organism-based, Macaca fascicularis", "settings": "in vivo", "how_it_was_run": "(§3)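 Male cynomolgus monkeys given 4 mg/kg IV (5% DMAC, 40% propylene glycol in saline) or 10 mg/kg orally (0.5% methylcellulose). EDTA plasma collected pre-dose through 24 h. Acetonitrile protein precipitation, then LC/MS/MS quantification, linear 2–10000 nM. PK parameters by standard non-compartmental methods.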"}, "[4]": {"test": "Half life in cynomolgus monkey at 4 mg/kg, iv by LC/MS/MS analysis", "format": "ADME, organism-based, Macaca fascicularis", "settings": "in vivo", "how_it_was_run": "as §3"}, "Canis familiaris": {"system": "Canis familiaris", "test": "Toxicity in dog assessed as change in body weight up to 500 mg/kg/day after 28 days", "format": "organism-based, Canis lupus familiaris", "settings": "in vivo, 672 h"}, "[5]": {"test": "Clearance in rat at 5 mg/kg, iv or 5 mg/kg, po by LC/MS/MS analysis", "format": "ADME, organism-based", "settings": "in vivo", "how_it_was_run": "as §2"}, "[6]": {"target": "Voltage-gated inwardly rectifying potassium channel KCNH2 (Homo sapiens, UniProt Q12809)", "sequence (Q12809 whole entry)": "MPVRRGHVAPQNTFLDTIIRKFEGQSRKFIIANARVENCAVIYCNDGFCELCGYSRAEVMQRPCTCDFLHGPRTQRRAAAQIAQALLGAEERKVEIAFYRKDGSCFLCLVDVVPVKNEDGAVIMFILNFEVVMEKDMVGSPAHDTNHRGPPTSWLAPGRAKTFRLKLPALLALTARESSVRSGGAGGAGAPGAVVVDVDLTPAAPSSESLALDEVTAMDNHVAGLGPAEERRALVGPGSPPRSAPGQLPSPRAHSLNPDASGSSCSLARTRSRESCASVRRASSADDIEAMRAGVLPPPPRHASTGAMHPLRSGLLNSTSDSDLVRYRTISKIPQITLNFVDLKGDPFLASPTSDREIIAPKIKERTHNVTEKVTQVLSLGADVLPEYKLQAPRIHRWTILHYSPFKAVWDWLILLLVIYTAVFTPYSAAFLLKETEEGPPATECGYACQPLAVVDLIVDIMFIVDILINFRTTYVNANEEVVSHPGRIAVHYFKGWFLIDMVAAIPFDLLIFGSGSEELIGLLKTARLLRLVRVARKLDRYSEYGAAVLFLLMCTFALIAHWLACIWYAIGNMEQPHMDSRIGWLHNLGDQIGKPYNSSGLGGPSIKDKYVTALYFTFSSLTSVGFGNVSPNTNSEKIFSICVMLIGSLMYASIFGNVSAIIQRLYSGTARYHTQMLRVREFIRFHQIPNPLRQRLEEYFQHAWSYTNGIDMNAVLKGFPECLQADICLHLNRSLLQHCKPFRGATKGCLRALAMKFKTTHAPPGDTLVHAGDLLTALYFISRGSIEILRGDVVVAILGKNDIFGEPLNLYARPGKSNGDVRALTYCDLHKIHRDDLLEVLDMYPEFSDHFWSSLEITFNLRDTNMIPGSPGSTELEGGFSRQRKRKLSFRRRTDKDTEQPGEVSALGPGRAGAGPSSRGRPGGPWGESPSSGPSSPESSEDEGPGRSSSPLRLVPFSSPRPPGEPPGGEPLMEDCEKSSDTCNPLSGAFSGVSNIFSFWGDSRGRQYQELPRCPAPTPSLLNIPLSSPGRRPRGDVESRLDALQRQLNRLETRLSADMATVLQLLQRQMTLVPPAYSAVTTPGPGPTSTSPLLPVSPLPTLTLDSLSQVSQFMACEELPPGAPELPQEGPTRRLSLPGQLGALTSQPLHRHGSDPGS", "test": "Inhibition of human ERG by patch clamp method"}, "[7]": {"test": "AUC in mouse CT26 cells allografted immunocompetent Balb/c mouse model at 30 mg/kg, po by LC/MS/MS analysis", "format": "ADME, organism-based", "settings": "in vivo"}, "Cytochrome P450 2C9": {"target": "Cytochrome P450 2C9 (Homo sapiens, UniProt P11712)", "sequence (P11712 whole entry)": "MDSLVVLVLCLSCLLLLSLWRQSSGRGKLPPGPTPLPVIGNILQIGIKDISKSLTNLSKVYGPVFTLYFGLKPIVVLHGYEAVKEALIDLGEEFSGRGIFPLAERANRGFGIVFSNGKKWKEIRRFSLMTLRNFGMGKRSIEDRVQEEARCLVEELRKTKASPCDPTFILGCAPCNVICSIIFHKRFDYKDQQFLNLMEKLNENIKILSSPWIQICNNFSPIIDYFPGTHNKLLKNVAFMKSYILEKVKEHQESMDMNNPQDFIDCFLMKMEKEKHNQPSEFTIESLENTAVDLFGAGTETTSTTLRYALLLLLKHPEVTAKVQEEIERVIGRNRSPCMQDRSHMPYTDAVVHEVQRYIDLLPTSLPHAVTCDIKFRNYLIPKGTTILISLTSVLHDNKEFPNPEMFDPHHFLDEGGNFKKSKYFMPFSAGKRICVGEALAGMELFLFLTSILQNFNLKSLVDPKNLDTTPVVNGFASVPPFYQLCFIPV", "test": "Inhibition of recombinant human CYP2C9 assessed as decrease in hydroxylation of 7-methoxy-4-(trifluoromethyl)-coumarin by fluorimetric method", "format": "ADME", "settings": "recombinant enzyme", "how_it_was_run": "as §1"}},
  "data": [
    {"smiles": "NS(=O)(=O)NCCNc1nonc1C(=NO)Nc1ccc(F)c(Br)c1", "note": "[EPACADOSTAT]", "values": [
      {"measurement": "inhibition (INH)", "setting": "Cytochrome P450 2D6", "value": "Not Active"},
      {"measurement": "CLH", "setting": "Liver", "value": 6.7, "unit": "mL/min/kg"},
      {"measurement": "bioavailability", "setting": "[1]", "value": 11, "unit": "%"},
      {"measurement": "half-life", "setting": "[2]", "value": 4.9, "unit": "h"},
      {"measurement": "Activity", "setting": "Mus musculus", "value": "Non-Toxic"},
      {"measurement": "inhibition (INH)", "setting": "Cytochrome P450 2C8", "value": "Not Active"},
      {"measurement": "half-life", "setting": "[3]", "value": 2.7, "unit": "h"},
      {"measurement": "half-life", "setting": "[4]", "value": 3.3, "unit": "h"},
      {"measurement": "Activity", "setting": "Canis familiaris", "value": "Non-Toxic"},
      {"measurement": "clearance", "setting": "[5]", "value": 18.3, "unit": "mL/min/kg"},
      {"measurement": "inhibition (INH)", "setting": "[6]", "value": "Not Active"},
      {"measurement": "AUC", "setting": "[7]", "value": 15, "unit": "µM·h"},
      {"measurement": "inhibition (INH)", "setting": "Cytochrome P450 2C9", "value": "Not Active"}
    ]}
  ]
}
